# Compound activity: PubChem BioAssay, several laboratories
# This is a sample that favours compounds with a hit; in the whole collection about 2.9% have one here.
# NALP1 yeast inh: NALP1 inhibition; S. cerevisiae NALP1/ASC/caspase-1 growth, X-gal OD620, 72 h; inhibition, % at 10 µM; actives 0.61% (n = 280,000); AID 2071; in the data active = inhibition mostly above about 24%, no sharp cut-off; inactive = mostly below about 32%
# SUMO Mot1 rescue: SUMOylation pathway inhibition by Mot1-301 growth rescue; S. cerevisiae Mot1-301 growth rescue, ATP luminescence, 38.5C; percent above DMSO median, 100 means doubled; growth rescue, % at 18.8 µM; actives 1% (n = 320,000);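 active = every valid replicate shows activation above 250% relative to neutral control wells; inactive = the rest, any valid replicate at or below 250%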;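 note: OY570 slx delta 5 strain wells were the positive control but not used for scaling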
# PolyA inhibitor: blocks polyadenylation in yeast reporter cells. S. cerevisiae SKY197-pL101 polyadenylation reporter, beta-gal luminescence; efflux-impaired pdr1/pdr3 knockout yeast; score 100 = 6 SD above DMSO. activity score, % at 12 µM. actives 0.02% (n = 300,000);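 active = lowest replicate activity score at least 50, where 100 means six control SD above control mean; inconclusive = lowest score under 50 but half or more replicates reach 50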;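 note: yeast exposed to compound for 9 h at 30 °C; higher score means more reporter readthrough which indicates perturbed polyadenylation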
# VIM-2 inh: blocks Pseudomonas aeruginosa VIM-2 metallo-beta-lactamase. inhibition, % at 5.6 µM. actives 0.89% (n = 290,000). AID 1527. purified VIM-2, nitrocefin hydrolysis, epi-absorbance fluorescence;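 active = inhibition above the mean of all tested compounds plus 3 SD, cutoff set per screening run, cut at about 7.5% in these data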;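 note: red hydrolysis product quenches plate fluorescence so inhibitors raise well fluorescence; 0% = enzyme with DMSO and 100% = DMSO without enzyme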
# IMP-1 inh-1: inhibitors of Pseudomonas aeruginosa IMP-1 metallo-beta-lactamase | inhibition, % at 5.6 µM | purified IMP-1, nitrocefin hydrolysis, epi-absorbance fluorescence | actives 0.45% (n = 290,000);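 active = inhibition above the mean plus 3 SD of all compounds in the same screening run, cut at about 4.5% in these data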;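 note: 0% = IMP-1 with DMSO and 100% = DMSO wells lacking enzyme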
#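 System: Purified recombinant IMP-1 metallo-beta-lactamase enzyme | Measured by: Fluorescence quenching readout, ex 480/em 530 nm | Replication: Singlicate | Incubation: 15 min preincubation plus 25 min reaction at 25 °C | Evaluation: Percent inhibition from optical density relative to buffer-blank wells | Benchmarks: DMSO with and without IMP-1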
# NLRP3 yeast inh: NALP3 inhibition in yeast | Yeast reconstituted NLRP3/ASC/caspase-1, beta-gal luminescence, 24 h | inhibition, % at 10 µM | actives 0.39% (n = 330,000) | AID 2825;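 active = inhibition of 50% or more; inactive = inhibition below 50%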;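 note: plate controls were induced DMSO wells for no effect and uninduced yeast grown without galactose for full effect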
# IMP-1 inh-2: IMP-1 inhibition, counter-screen for VIM-2 inhibitors; 1,300 tested, under 10 active; shares compounds with VIM-2 inh; inhibition, % at 5.6 µM; purified IMP-1, nitrocefin hydrolysis, epi-absorbance fluorescence; call rule not given here;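 note: 0% = enzyme with vehicle and 100% = vehicle without enzyme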
# VIM-2 FRET inh: VIM-2 FRET inhibition, artifact counter-screen; inhibition, % at 5.6 µM; purified VIM-2, CCF2 FRET substrate hydrolysis; shares compounds with VIM-2 inh; actives 23% (n = 1,300);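 active = inhibition above the mean of all tested compounds plus 3 SD, cut at about 19% in these data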;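 note: 0% = VIM-2 plus DMSO and 100% = no enzyme wells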
# TEM-1 counter: blocks E. coli TEM-1 beta-lactamase in VIM-2 selectivity screen; shares compounds with VIM-2 inh; Purified TEM-1, nitrocefin hydrolysis, epi-absorbance fluorescence; inhibition, % at 5.6 µM; actives 3% (n = 1,300);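 active = inhibition above that campaign's mean inhibition plus 3 SD, cut at about 0.46% in these data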;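 note: 0% = TEM-1 with DMSO and 100% = TEM-1 with 100 µM potassium clavulanate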
# Target sequence (P62593 whole entry, looked up): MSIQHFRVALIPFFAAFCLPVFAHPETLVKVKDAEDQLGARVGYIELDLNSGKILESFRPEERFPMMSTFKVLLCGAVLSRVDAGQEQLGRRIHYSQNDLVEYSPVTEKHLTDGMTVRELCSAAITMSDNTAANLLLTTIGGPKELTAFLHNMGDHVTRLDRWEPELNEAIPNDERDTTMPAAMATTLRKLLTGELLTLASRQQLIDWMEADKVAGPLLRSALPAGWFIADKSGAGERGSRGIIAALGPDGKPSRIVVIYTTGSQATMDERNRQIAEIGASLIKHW
# VIM-2 inh conf: confirmation of P. aeruginosa VIM-2 metallo-beta-lactamase inhibitors. shares compounds with VIM-2 inh. purified VIM-2, nitrocefin hydrolysis, epi-absorbance. inhibition, % at 5.6 µM. actives 96% (n = 1,300). AID 2187;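 active = inhibition of the VIM-2 beta-lactamase enzyme above about 11% from the earlier first-round screen, limit read from the data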;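 note: 0% = VIM-2 with DMSO and 100% = buffer wells without enzyme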
# * marks the source's active call; other numbers are inactive results; ? = inconclusive; . = not tested or not shown.
SMILES,NALP1 yeast inh,SUMO Mot1 rescue,PolyA inhibitor,VIM-2 inh,IMP-1 inh-1,NLRP3 yeast inh,IMP-1 inh-2,VIM-2 FRET inh,TEM-1 counter,VIM-2 inh conf
CCCNC(=O)c1onc(CSc2ccc(F)c(F)c2)c1C(=O)NCCC,.,9,8,.,.,25,.,.,.,.
O=C1C(=O)N(c2nccs2)C(c2ccccc2F)/C1=C(\O)c1ccc2c(c1)OCCO2 (stereo unspecified),17,-5,5,21*,1,4,-3,33*,-5,22*
CC1=CCC(C(=O)O)(C(=O)N/N=C/c2cccs2)C(c2ccc(Cl)cc2)C1 (stereo unspecified),-1,9,-3,15*,-1,19,-4,0,-5,4
CCCCN(CC)CCCNC(=O)c1cc2c(=O)n(C)c3ccccc3c2n1C,9,2,2,25*,-4,2,-3,-1,-6,30*
CCCCn1c(Cc2ccccc2)n[nH]c1=S,14,240,-11,-2,-3,10,.,.,.,.
CC(C(=O)Nc1ccc(C#N)cc1)N1CCN(C(=O)C2CC2)CC1 (stereo unspecified),.,-2,.,.,.,13,.,.,.,.
Nc1ccc2nc(SCC(=O)c3ccccc3)sc2c1,.,7,-3,-3,-3,38,.,.,.,.
CCN1CCN(c2ncc(C(=O)Nc3ccccc3C(=O)OC)c3ccccc23)CC1,33,.,2,18*,-2,7,-4,3,-6,30*
COc1ccc(-c2nnc3sc(CCN4C(=O)c5ccccc5C4=O)nn23)cc1,12,191,9,18*,-2,-1,-2,-3,-3,4
O=C(Nc1ccc(N2CCN(Cc3ccccc3)CC2)cc1)c1ncn[nH]1,17,12,5,13*,-1,-1,-4,-1,-6,25*
Cc1nc(C)c(/C(O)=C/c2nc3ccccc3oc2=O)s1,61*,14,-15,19*,-4,21,-2,11,-6,2
Cc1ccc(NC(=O)N2CCc3ccccc3C2)cc1C,7,-3,-1,-3,-3,43,.,.,.,.
Cc1cc(=S)c2ccccc2[nH]1,.,-5,12,60*,-2,-2,-3,2,-6,57*
O=Cc1c(NCc2ccc(Cl)cc2)c2ccccc2[nH]c1=O,13,6,-3,14*,-4,16,-3,38*,-6,24*
CN(C)CCCN1C(=O)c2cccc3c(Br)ccc(c23)C1=O,11,93,-10,12*,-1,3,-2,0,-6,18*
COC(=O)N/N=C/c1ccc(-c2ccccc2Cl)o1,.,175,-23,-1,0,30,.,.,.,.
Cn1c(C(=O)NC2CCCC2)cc2c(=O)n(C)c3ccccc3c21,6,-16,-3,18*,-1,.,-3,-3,-6,21*
COc1ccc(-n2nc3c(c2NC(=O)C(C)Oc2ccccc2)CS(=O)(=O)C3)cc1 (stereo unspecified),10,-15,-1,-4,-2,17,.,.,.,.
CCOC(=O)C1CCCN(C(=O)Cn2ncc3c([nH]c4ccccc43)c2=O)C1 (stereo unspecified),-1,-6,-4,-1,-1,5,.,.,.,.
Cn1c(C(=O)NCc2ccccn2)cc2c(=O)n(C)c3ccccc3c21,34,9,3,16*,2,17,-3,3,-6,25*
Cc1n[nH]c(C)c1CCCCOc1ccc([N+](=O)[O-])cc1,18,-19,-1,20*,-2,14,-3,47*,-7,30*
